From the M2OR odorant receptor database

tested on: T1, OR5K2 L197M; details: stereoisomer not certain
T1 sequence (whole entry): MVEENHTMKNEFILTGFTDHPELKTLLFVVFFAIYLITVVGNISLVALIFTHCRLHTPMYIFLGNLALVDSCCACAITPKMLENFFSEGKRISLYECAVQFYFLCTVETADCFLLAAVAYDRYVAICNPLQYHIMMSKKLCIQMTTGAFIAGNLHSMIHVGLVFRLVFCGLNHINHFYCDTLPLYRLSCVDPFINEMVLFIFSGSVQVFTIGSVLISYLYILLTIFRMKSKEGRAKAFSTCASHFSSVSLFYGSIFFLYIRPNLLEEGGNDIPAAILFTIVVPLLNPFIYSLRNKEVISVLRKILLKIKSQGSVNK
In short: (§1)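 Values were gathered from published papers (main text and supplementary material), with extra details requested from the original authors when needed, and checked for typos and inconsistencies. Each receptor–molecule pair is called responsive (active) if the original authors judged the measured signal statistically different from baseline, and non-responsive (inactive) otherwise. Assay methods varied by source, often transient mammalian cell-line luciferase assays. Recorded details include cell line, G-protein, co-transfected protein and tags.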

| SMILES | odorant receptor agonist call |
| --- | --- |
| CC1=C(O)C(=O)C(C)O1 (stereo unspecified) | inactive |
| CC1=C(O)C(=O)OC1C (stereo unspecified) | inactive |
| CCCCCCC=CCCC=O | inactive |
| Cc1cnc(C)c(C)n1 | inactive |
| CC1=NC(C)C(C)S1 (stereo unspecified) | inactive |
| CCCC(S)CCOC(C)=O (stereo unspecified) | inactive |
| CCC1OC(=O)C(O)=C1C (stereo unspecified) | inactive |
| CCC1OC(C)=C(O)C1=O (stereo unspecified) | inactive |

target: T2, OR5K3 (Homo sapiens) (UniProt A6NET4); details: stereoisomer not certain
T2 sequence (whole entry): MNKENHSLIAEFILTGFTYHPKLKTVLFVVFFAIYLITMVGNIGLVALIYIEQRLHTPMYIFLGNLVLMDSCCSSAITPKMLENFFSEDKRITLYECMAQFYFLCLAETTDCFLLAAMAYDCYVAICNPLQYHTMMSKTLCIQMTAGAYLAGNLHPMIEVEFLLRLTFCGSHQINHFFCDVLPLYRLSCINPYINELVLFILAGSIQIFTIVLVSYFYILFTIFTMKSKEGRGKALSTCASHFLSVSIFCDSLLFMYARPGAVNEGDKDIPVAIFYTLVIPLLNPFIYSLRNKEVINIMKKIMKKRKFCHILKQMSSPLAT
In short: as §1

| SMILES | odorant receptor agonist call |
| --- | --- |
| CC(=O)c1cnccn1 | inactive |
| CCc1nccnc1C(C)=O | inactive |
| CC1=C(O)C(=O)C(C)O1 (stereo unspecified) | inactive |
| CCc1nccnc1C | inactive |
| CC1CCCCCCCCCCCCC(=O)C1 (stereo unspecified) | inactive |
| Cc1cncc(C)n1 | inactive |
| CCc1ncc(C)nc1CC | inactive |
| CCCCCC(S)C(C)CO (stereo unspecified) | inactive |
| CCC(S)C(C)CO (stereo unspecified) | inactive |
| CCCCCC(=O)C(C)C(C)=O (stereo unspecified) | inactive |
| CC(CO)CS (stereo unspecified) | inactive |
| COc1nccnc1C(C)C | inactive |
| CCc1nccnc1CC | inactive |
| CC(=O)c1c(C)c([N+](=O)[O-])c(C(C)(C)C)c([N+](=O)[O-])c1C | inactive |
| CC1=C(O)C(=O)OC1C (stereo unspecified) | inactive |
| CCc1nccnc1OC | inactive |
| CCCCCCC=CCCC=O | inactive |
| Cc1nccnc1C | inactive |
| C=Cc1cnccn1 | inactive |
| Cc1cnc(C)c(C)n1 | inactive |
| CC1=NC(C)C(C)S1 (stereo unspecified) | inactive |
| COc1cnccn1 | inactive |
| Cc1cnc(C)cn1 | inactive |
| CC1CCc2nccnc21 (stereo unspecified) | inactive |
| Cc1cnccn1 | inactive |
| CCCC(S)CCOC(C)=O (stereo unspecified) | inactive |
| COc1nccnc1CC(C)C | inactive |
| CCC1OC(=O)C(O)=C1C (stereo unspecified) | inactive |
